Measured values from ChEMBL document CHEMBL4513216, “Probing the Open Global Health Chemical Diversity Library for Multistage-Active Starting Points for Next-Generation Antimalarials” (ACS Infect Dis, 2020).

Test: Toxicity liver stage against HepG2, at 10uM
Assay type: cell-based
Parameters: test concentration 10 uM, cell line HepG2-A16-CD81EGFP
Details: human, HepG2-A16-CD81EGFP cells; read-out: INHIBITION
Procedure, shortened: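 Uninfected HepG2-A16-CD81EGFP cells, 3 × 10^3 per well, 1536-well, plated on prespotted compound at 10 μM final, parasite-free screening media added to match infected plates; puromycin 10 μM positive, DMSO 0.5% negative; run in parallel with 48 h PbLuc assay at 37 °C, 5% CO2; viability by CellTiter-Glo luminescence, normalized to controls.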

| SMILES | cytotoxicity at 10 µM [%] |
| --- | --- |
| N#Cc1cn(C2CC2)c(=O)n(Cc2noc(-c3ccsc3)n2)c1=O | 0.836 |
| CCOCCOCc1cccc(CNc2cncc(-n3cccn3)n2)c1 | 7.74 |
| CN(C)CCCNC(=O)c1ccccc1NC(=O)c1ccccc1Cl | -0.986 |
| O=C(CCc1cc2n(n1)CCN(CCCn1cccc1)C2)N1CCCC1 | -15.4 |
| Cc1nn(C)c(C)c1C1CCCN1C(=O)CCNc1ncccn1 (stereo not given) | -7.37 |
| CS(=O)(=O)c1snnc1C1CCN(Cc2cccnc2)CC1 | -11.2 |
| c1ccc(Oc2nccc3occc23)c(CN2CCCCC2)c1 | -10.1 |
| CC(C)c1cc(O)nc(C2CCCN2C(=O)C2CC2)n1 (stereo not given) | -25.1 |
| Cc1cccc(C(C(=O)N(C)Cc2cc(C)no2)N(C)C)c1 (stereo not given) | 4.94 |
| O=C(c1csc(-c2ccccn2)n1)N1CCCC1Cn1cccn1 (stereo not given) | -3.69 |
| CCCn1ncc(C(=O)N2CCN(C3CCSCC3)CC2)c1C | -148 |
| CN1CCCC(Cc2cncc(Br)c2)CC1 (stereo not given) | -5.95 |
| CC(C)CCNC(=O)CCc1ccnc2ccccc12 | -0.69 |
| CCc1nnc(SCc2nonc2C)n1C1CC1 | 0.649 |
| COc1cc2c(cc1CNC(Cc1cccs1)c1nccs1)OCCO2 (stereo not given) | -1.6 |
| Cc1nc(CNC(=O)c2cc(COc3ccccc3F)[nH]n2)n[nH]1 | -7.42 |
| CC(=O)N1Cc2ccccc2CC1C(=O)Nc1ccc(N(C)C)cn1 (stereo not given) | -1.92 |
| NC(=O)CN(C(=O)c1cccc(C(F)(F)F)c1)C1CCCC1 | -0.296 |
| O=S(=O)(Cc1ccccc1F)NCCN1CCOCC1 | 24.8 |
| CS(=O)(=O)N1CCCC(C(=O)Nc2cnn(COCC(F)(F)F)c2)C1 (stereo not given) | -11.5 |
| COCC(C)(O)CNC(=O)COc1ccccc1OC (stereo not given) | -12.2 |
| CN(CC(F)(F)F)C(=O)CNC(=O)N1CCCC(C(F)(F)F)C1 (stereo not given) | 0.601 |
| O=C(COc1ccccc1)N1C[C@@H]2COC[C@]2(COc2cccnc2)C1 | -100 |

| SMILES | cytotoxicity at 10 µM [%] |
| --- | --- |
| CN(Cc1cnn(C)c1)Cc1nc(Cc2cccc(Cl)c2)no1 | 6.53 |
| O=C1CCOCCN1Cc1ccc(C(F)(F)F)c(F)c1 | -7.63 |
| COc1c(CNCc2ccc(N(C)C)nc2)c(C(C)C)nn1C | -9.75 |
| COc1cccc(C2CCCN2CCCNS(C)(=O)=O)c1 (stereo not given) | -2 |
| O=C(c1c[nH]c(=O)[nH]c1=O)N1CCCC(c2cnccn2)C1 (stereo not given) | -3.58 |
| CC(=O)NC1CCCN(Cc2csc(-c3ncccn3)n2)C1 (stereo not given) | -13.1 |
| CC(O)CN(c1ccccc1)S(=O)(=O)c1cc(C(=O)O)cc2c1CCC2 (stereo not given) | 11.1 |
| CCOc1ccnc(N2CCN(C(=O)c3cc(Cl)c[nH]3)CC2)n1 | -9.29 |
| NC(=O)CN1CC2(CCC1=O)CCN(Cc1ccc(F)cc1Cl)CC2 | 3.59 |
| CN1CCN(CC(NCc2ccc(F)c(F)c2)c2ccccc2)CC1 (stereo not given) | -10 |
| COCCC(=O)N1C[C@@H](c2ccc(F)c(F)c2)[C@@]2(CCCC(=O)N2)C1 | -9.06 |
| COc1cccc2c1OCC(C(=O)N1Cc3ccccc3C1)C2 (stereo not given) | 3.16 |
| COCCCNC(=O)Cc1cc(-c2ccc(Cl)cc2)on1 | -21.4 |
| O=C(NCc1noc(C2CCCO2)n1)c1cn2ccsc2n1 (stereo not given) | -3.77 |
| CCOC(=O)CCC(=O)NC(C)c1ccc(NC(=O)CC)cc1 (stereo not given) | 0.097 |
| Cc1nnc(N2C[C@@H](OCC3CCCC3)[C@H]3OCCC[C@H]32)s1 | 14.3 |
| CN(C)C(=O)CCCn1ccc(NCc2ccc(C#N)cc2)n1 | 1.92 |
| Cc1cccc(C(=O)N2C[C@@H]3OCCN(CCN4CCCC4)[C@@H]3C2)n1 | -65 |
| O=C(Nc1ccccc1Cn1cccn1)N1CCCC(N2CCCC2)C1 (stereo not given) | 5.6 |
| CCNC(=O)[C@@H]1C[C@@H](N)CN1Cc1ccc(-c2ccccc2C#N)o1 | -50.1 |
| CC(=O)N1CCC2(CC1)CCN(C(=O)c1ccc(F)c(C(F)(F)F)c1)C2 | -80 |
| COc1ccc(OC)c(C(O)CNC(=O)Nc2cccnc2OC)c1 (stereo not given) | -22.4 |
